pKi: −log10 of the molar value.
Columns and labels:
Rattus norvegicus [1] = test: The compound was tested in vivo for inhibitory effect on 48-h homologous passive cutaneous anaphylaxis (PCA) in rats administered perorally; type: functional; conditions: po
Summary of the method: (§1)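 Male Wistar rats, three per group, received intradermal anti-ovalbumin rat IgE serum (0.05 mL, 1:8 in saline) at two dorsal sites. After 48 h they were challenged iv with 1 mg ovalbumin plus 5 mg Evans blue. Compound was given orally 1 h before challenge. […] ED50 came from responders (>50% inhibition).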

[2] = target: T1, Muscarinic acetylcholine receptor M1 (Rattus norvegicus) (UniProt P08482); test: Binding affinity for Muscarinic acetylcholine receptor M1 from rat striatum, using [3H]quinuclidinyl benzilate as radioligand at 10 uM.
T1 sequence (whole entry): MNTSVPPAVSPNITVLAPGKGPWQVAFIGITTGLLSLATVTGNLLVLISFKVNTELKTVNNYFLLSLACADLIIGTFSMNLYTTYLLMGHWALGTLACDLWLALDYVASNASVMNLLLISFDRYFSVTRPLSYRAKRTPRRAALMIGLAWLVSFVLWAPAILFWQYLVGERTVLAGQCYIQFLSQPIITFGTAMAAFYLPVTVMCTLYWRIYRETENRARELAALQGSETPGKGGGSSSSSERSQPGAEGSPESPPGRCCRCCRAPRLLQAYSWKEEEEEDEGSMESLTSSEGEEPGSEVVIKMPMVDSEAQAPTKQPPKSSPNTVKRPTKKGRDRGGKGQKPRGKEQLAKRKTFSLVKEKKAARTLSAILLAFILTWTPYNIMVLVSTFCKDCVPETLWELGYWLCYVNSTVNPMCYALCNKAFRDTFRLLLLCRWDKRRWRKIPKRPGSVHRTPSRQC
Summary of the method: (§2)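 Rat striatum was homogenized in water and diluted to 200 volumes in 50 mM Na/K phosphate, pH 7.4. Nonspecific binding was defined with 1 μM unlabeled dexetimide. Bound ligand was collected by GF/B filtration with three ice-cold buffer washes and counted by scintillation.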

Cavia porcellus = test: The compound was tested in vivo for the inhibition of IgG1-mediated bronchoconstriction in guinea pig at 0.03 mg/kg administered perorally; type: functional; conditions: route oral; for ED50: read-out: ID50 (the source's name)
Summary of the method: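 Male Hartley guinea pigs, 8–12 per group, were passively sensitized ip with 1 mL IgG-like anti-ovalbumin antiserum. After 24 h they were urethane-anesthetized, ventilated and given gallamine. Compound was given orally 1 h before ovalbumin challenge (5 mg/kg iv). Konzett–Rössler overflow was read as % inhibition versus controls at 5 min after challenge.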

Histamine H1 receptor [3] = target: T2, Histamine H1 receptor (Cavia porcellus, UniProt P31389); test: (§3) The compound was tested in vitro for binding affinity against histamine H1 receptor from guinea pig cerebellum, using [3H]pyrilamine as radioligand at 0.1 uM; type: tissue-based
Summary of the method: (§4)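 Male Hartley guinea-pig cerebellum membranes (washed twice, 35000–35500g) in 50 mM Na/K phosphate, pH 7.5. Nonspecific binding was set with 1 μM astemizole. Bound ligand was collected by GF/C filtration with three ice-cold washes and counted by liquid scintillation.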

[4] = target: T1, Muscarinic acetylcholine receptor M1 (Rattus norvegicus); test: The compound was tested in vitro for binding affinity Muscarinic acetylcholine receptor M1 from rat striatum, using [3H]quinuclidinyl benzilate as radioligand at 10 uM.
Summary of the method: as §2, with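 “7.4. Tissue (5 mg wet weight) was incubated with 1.26 nM [3H]quinuclidinyl benzilate for 60 min at 37 °C.” for “7.4.”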

Rattus norvegicus [5] = test: The compound at 1 uM was tested in vivo for inhibitory effect on 48-h homologous passive cutaneous anaphylaxis (PCA) in rats administered perorally; type: functional; conditions: in the assay text read “at 1 mg/kg” for “at 1 uM”; summary of the method: as §1
Histamine H1 receptor [6] = target: T2, Histamine H1 receptor; test: Binding affinity for histamine H1 receptor from guinea pig cerebellum, using [3H]pyrilamine as radioligand at 0.1 uM; type: tissue-based
Summary of the method: as §4, with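 “7.5. Tissue (10 mg wet weight) was incubated with 3.8 nM [3H]pyrilamine and 0.1 μM drug for 30 min at 25 °C.” for “7.5.”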

[7] = target: Histamine H1 receptor (Cavia porcellus) (UniProt P31389); test: as §3; type: tissue-based
Summary of the method: as §4, with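 “7.5. Tissue (10 mg wet weight) was incubated with 3.8 nM [3H]pyrilamine and 0.1 μM drug for 30 min at 25 °C.” for “7.5.”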

Rattus norvegicus [8] = test: The compound at 1 mg/kg was tested in vivo for inhibitory effect on 48-h homologous passive cutaneous anaphylaxis (PCA) in rats administered perorally
[9] = target: T1, Muscarinic acetylcholine receptor M1 (Rattus norvegicus); test: The compound was tested in vitro for binding affinity against muscarinic acetylcholine Muscarinic acetylcholine receptor M1 from rat striatum, using [3H]quinuclidinyl benzilate as radioligand at 10 uM.
Summary of the method: as §2, with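 “7.4. Tissue (5 mg wet weight) was incubated with 1.26 nM [3H]quinuclidinyl benzilate for 60 min at 37 °C.” for “7.4.”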

Rattus norvegicus [10] = test: The compound at 10 uM was tested in vivo for inhibitory effect on 48-h homologous passive cutaneous anaphylaxis (PCA) in rats administered perorally; type: functional; conditions: in the assay text read “at 10 mg/kg” for “at 10 uM”; summary of the method: as §1

T2 sequence (P31389 whole entry): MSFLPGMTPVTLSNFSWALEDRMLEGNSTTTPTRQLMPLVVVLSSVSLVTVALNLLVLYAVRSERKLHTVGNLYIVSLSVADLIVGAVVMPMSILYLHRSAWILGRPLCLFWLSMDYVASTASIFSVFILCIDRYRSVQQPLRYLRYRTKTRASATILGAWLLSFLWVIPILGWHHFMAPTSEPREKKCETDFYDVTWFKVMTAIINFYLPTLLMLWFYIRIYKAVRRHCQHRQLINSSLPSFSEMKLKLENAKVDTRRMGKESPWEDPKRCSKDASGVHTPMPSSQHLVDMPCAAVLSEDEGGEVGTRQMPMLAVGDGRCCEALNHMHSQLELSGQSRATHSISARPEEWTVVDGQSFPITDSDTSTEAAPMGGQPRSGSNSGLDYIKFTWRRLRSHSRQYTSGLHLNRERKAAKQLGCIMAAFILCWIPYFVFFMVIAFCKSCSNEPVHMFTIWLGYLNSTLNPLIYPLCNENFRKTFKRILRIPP
Histamine H1 receptor (Cavia porcellus), sequence (P31389 whole entry): as above

Structure (SMILES)	inhibition [2]	pKi (Histamine H1 receptor [6])	ED50 (Rattus norvegicus [1])	ED50 (Cavia porcellus)	inhibition in vivo at 0.03 mg/kg (Cavia porcellus)	further results
CN1CCC(=C2c3ccccc3CC(=O)c3sccc32)CC1 [KETOTIFEN]	55%	–	4.8 mg/kg	0.009 mg/kg	–	–
CN(C)CC/C=C1/c2ccccc2COc2ccc(CCC(=O)O)cc21	–	–	0.32 mg/kg	0.015 mg/kg	–	pKi (Histamine H1 receptor [3]): 7.82; inhibition [4]: 2%
O=C(O)/C=C/C(=O)O.O=C(O)c1ccc2c(c1)/C(=C/CN1CCOCC1)c1ccccc1CO2	–	–	–	–	–	inhibition [7]: 19%; Inhibition (Rattus norvegicus [8]): 12%; inhibition [9]: 2%
CN1CCN(C/C=C2\c3ccccc3COc3ccc(CC(=O)O)cc32)CC1.O=C(O)/C=C/C(=O)O	–	–	–	–	–	inhibition [7]: 29%; inhibition [9]: 3%; Inhibition (Rattus norvegicus [5]): 44%
CN(C)C/C=C1\c2ccccc2COc2ccc(CC(=O)O)cc21	–	–	0.077 mg/kg	0.018 mg/kg	–	pKi (Histamine H1 receptor [3]): 7.96; inhibition [4]: 1%
CN(C)CCC/C=C1/c2ccccc2COc2ccc(CC(=O)O)cc21	2%	8.34	–	–	60%	Inhibition (Rattus norvegicus [5]): 55%
CN(C)CC/C=C1\c2ccccc2COc2ccc(CC(=O)O)cc21	-1%	8.28	0.021 mg/kg	0.0041 mg/kg	–	–
CN(C)CC/C=C1/c2ccccc2COc2ccc(CCO)cc21	80%	–	0.12 mg/kg	–	–	pKi (Histamine H1 receptor [3]): 9.20
O=C(O)/C=C/C(=O)O.O=C(O)c1ccc2c(c1)/C(=C/CN1CCSCC1)c1ccccc1CO2	–	–	–	–	–	inhibition [7]: 30%; inhibition [9]: 3%; Inhibition (Rattus norvegicus [10]): 24%
CN(C)CCSC1c2ccccc2COc2ccc(C(=O)O)cc21.Cl (configuration not stated)	–	7.85	0.92 mg/kg	0.029 mg/kg	–	inhibition [9]: 7%
CN(C)CC/C=C1\c2ccccc2COc2ccc(CCO)cc21	72%	9.32	0.14 mg/kg	0.0059 mg/kg	–	–
CN(C)CC/C=C1/c2ccccc2COc2ccc(CC(=O)O)cc21.Cl [OLOPATADINE HYDROCHLORIDE]	3%	7.80	0.049 mg/kg	0.03 mg/kg	–	–
CN(C)CC/C=C1\c2ccccc2COc2ccc(CCC(=O)O)cc21	5%	8.38	0.26 mg/kg	0.0064 mg/kg	–	–
CN1CCN(C/C=C2\c3ccccc3COc3ccc(C(=O)O)cc32)CC1.O=C(O)/C=C/C(=O)O	–	–	–	–	–	inhibition [7]: 0%; Inhibition (Rattus norvegicus [8]): 10%; inhibition [9]: 2%
CC(C)O.O=C(O)c1ccc2c(c1)/C(=C\CCN1CCOCC1)c1ccccc1CO2	–	–	–	–	-1%	inhibition [7]: 24%; inhibition [9]: -2%; Inhibition (Rattus norvegicus [5]): 74%
CN(C)CC/C=C(/c1ccccc1)c1cccc(C(=O)O)c1	4%	–	–	–	–	inhibition [7]: 10%

Second part, led by results:

inhibition [2]	pKi (Histamine H1 receptor [6])	Structure (SMILES)	ED50 (Rattus norvegicus [1])	ED50 (Cavia porcellus)	inhibition in vivo at 0.03 mg/kg (Cavia porcellus)	further results
–	9.89	Cc1ccc2c(c1)/C(=C/CCN(C)C)c1ccccc1CO2.O=C(O)/C=C/C(=O)O	–	–	–	Inhibition (Rattus norvegicus [5]): 20%
-2%	7.92	CN(C)C/C=C1\c2ccccc2COc2ccc(C(=O)O)cc21.O=C(O)/C=C/C(=O)O	–	–	28%	Inhibition (Rattus norvegicus [8]): 19%
27%	8.12	O=C(O)c1ccc2c(c1)/C(=C\CCN1CCSCC1)c1ccccc1CO2	–	–	27%	Inhibition (Rattus norvegicus [5]): 60%
-1%	7.62	CN(C)CC/C=C1/c2ccccc2COc2cc(C(=O)O)ccc21	–	–	–	Inhibition (Rattus norvegicus [8]): 19%
3%	8.30	O=C(O)/C=C/C(=O)O.O=C(O)c1ccc2c(c1)/C(=C\CCN1CCCC1)c1ccccc1CO2	–	–	8.7%	Inhibition (Rattus norvegicus [10]): 53%
-1%	7.54	CN(C)CC/C=C1/c2ccccc2COc2ccc(/C=C/C(=O)O)cc21.O=C(O)/C=C/C(=O)O	1 mg/kg	–	1.1%	–
5%	8.38	CN(C)CC/C=C1\c2ccccc2COc2ccc(C(=O)O)cc21.O=C(O)/C=C/C(=O)O	0.74 mg/kg	0.021 mg/kg	–	–
1%	7.70	CN(C)CC/C=C1/c2ccccc2COc2ccc(C(=O)O)cc21	0.25 mg/kg	0.053 mg/kg	–	–
12%	8.20	CN(C)CCC/C=C1\c2ccccc2COc2ccc(C(=O)O)cc21	1.2 mg/kg	–	1.4%	–
3%	8.00	CCN(CC)CC/C=C1/c2ccccc2COc2ccc(C(=O)O)cc21.O=C(O)/C=C/C(=O)O	0.12 mg/kg	–	19%	–
2%	–	CN(C)CCC/C=C1/c2ccccc2COc2ccc(C(=O)O)cc21	1.2 mg/kg	–	11%	pKi (Histamine H1 receptor [3]): 8.24
